Sampled rows, rich in hits. Any-hit rate of the full collection: about 4.3%.
Rtt109 Vps75: inhibitors of Candida albicans Rtt109/Vps75 histone acetyltransferase; Q5AAJ8; purified Rtt109/Vps75, ThioGlo CoA-SH fluorescence, 4 h; inhibition, % at 34.9 µM; 330,000 compounds, 0.16% hits; AID 540336;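 active = inhibition of at least 50% in every replicate; inconclusive = best replicate reaches 50% inhibition but some replicates fall short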
Target sequence (Q5AAJ8 whole entry, looked up): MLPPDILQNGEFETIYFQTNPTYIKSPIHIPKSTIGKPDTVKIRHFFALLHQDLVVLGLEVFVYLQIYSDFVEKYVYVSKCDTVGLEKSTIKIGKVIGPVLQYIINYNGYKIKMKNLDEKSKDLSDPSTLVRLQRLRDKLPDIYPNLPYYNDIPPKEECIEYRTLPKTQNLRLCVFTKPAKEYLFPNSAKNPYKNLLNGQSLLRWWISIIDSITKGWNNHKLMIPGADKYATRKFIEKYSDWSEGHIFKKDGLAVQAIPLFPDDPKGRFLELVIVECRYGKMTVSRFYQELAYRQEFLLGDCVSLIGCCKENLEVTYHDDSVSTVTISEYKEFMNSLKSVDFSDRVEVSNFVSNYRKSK
DYRK1A inh: blocks rat Dyrk1A kinase activity; Q63470; ADP-Glo luminescence, NFATc1 peptide; inhibition, % at 12.5 µM; 310,000 compounds, 0.43% hits; in the data active = inhibition above about 50%;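 also: plate controls were vehicle with enzyme for no effect and no enzyme for full effect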
CAL PDZ FP-1: inhibitors of human CAL PDZ peptide binding | Q9HD26 | purified CAL PDZ, TMR-peptide fluorescence polarization, 1 h | inhibition, % at 20 µM | 330,000 compounds, 0.02% hits | AID 504414;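 active = highest replicate inhibition of at least 40%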;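 also: plate controls were DMSO neutral control wells for no effect and unlabeled competitor peptide control wells for full effect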
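material = purified tagged CAL PDZ domain construct (CerCALP) | compound dosing = 20 µM, one dose | times = 1 h at RT | measured by = fluorescence polarization from S- and P-plane intensities, G-factor corrected | read-out = inhibition from polarization loss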
ALR H2O2 inh: human ALR oxidase inhibition via reduced H2O2; P55789; purified ALR, DTT oxidation, H2O2 HRP-luminol luminescence; inhibition, % (no concentration beside the values); 290,000 compounds, 3.8% hits;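 active = mean replicate inhibition above about 79%, with every replicate also reaching it, limit read from the data; inconclusive = only one of the two criteria met; inactive = mean below limit and not every replicate reaching it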
Target sequence (P55789 whole entry, looked up): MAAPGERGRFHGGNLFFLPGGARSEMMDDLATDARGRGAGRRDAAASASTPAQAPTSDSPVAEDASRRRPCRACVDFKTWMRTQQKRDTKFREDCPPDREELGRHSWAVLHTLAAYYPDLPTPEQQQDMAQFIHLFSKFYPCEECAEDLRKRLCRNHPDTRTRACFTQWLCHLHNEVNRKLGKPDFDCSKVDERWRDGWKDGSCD
CAL PDZ FP-2: blocks peptide binding to the human CAL PDZ domain | inhibition, % at 24.9 µM | 300,000 compounds, 0.92% hits | Q9HD26 | AID 602252 | purified CAL PDZ, TMR-peptide fluorescence polarization, 1 h;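 active = mean inhibition of at least 30% with at least half of replicates also reaching 30%; inconclusive = no clear call, values can overlap the other calls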;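 also: 0% = DMSO neutral control and 100% = excess unlabeled competitor peptide PRC23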
* = called active by the depositor; ? = inconclusive; . = no result given.

SMILES	Rtt109 Vps75	DYRK1A inh	CAL PDZ FP-1	ALR H2O2 inh	CAL PDZ FP-2
CNC(=O)c1sc(N2N=C3/C(=C/c4ccccc4)CCCC3C2c2ccccc2)nc1C (stereo not drawn)	-25	3	0	99*	.
COc1ccc(Nc2nc(OC)nc(OC)n2)cc1	5	3	.	14	-3
O=C(CN1CCCC1)Nc1ccccc1Cl	-2	-3	-1	-10	.
O=C(CSc1ccc2ccccc2c1)NCCc1ccc(O)c(O)c1	1	2	-1	99*	10
COc1ccc(-c2cc3ccccc3n2CC(O)CN2CCN(CCO)CC2)cc1 (stereo not drawn)	-1	-4	0	96*	.
CN(C)S(=O)(=O)c1ccc(NC(=O)COc2ncnc3sccc23)cc1	-3	.	-2	1	-13
O=C(NCc1ccc(F)cc1)C1CCCN(c2cnccn2)C1 (stereo not drawn)	-12	-7	-4	-11	0
O=C(c1cc(S(=O)(=O)N2CCOCC2)ccc1F)N(CCc1ccccc1)Cc1ccccc1	16	0	-2	-13	-4
O=C(Nc1ccccc1N1CCCCC1)c1ccco1	-3	16	.	97*	-4
N#C/C(=C\c1cccnc1)c1nc2c(s1)CCCC2	8	5	-4	98*	0
Cc1ccc(C)n1-c1ccc(C(=O)NN)s1	-5	.	0	.	-3
CC(C)c1ccc(NC(=O)CSc2nc(=O)[nH]c3c2CCCC3)cc1	16	13	-3	-335	-2
O=C(NCC1CC1)c1ccc(Nc2nc3ccc(Br)cc3[nH]2)cc1	-13	3	-2	98*	-1
O=C(NNc1nc2ccccc2s1)c1ccc(F)cc1	1	5	-2	.	-3
CC/C(=N\Nc1ccnc2cc(Cl)ccc12)c1ccc(O)cc1	-11	7	-2	96*	-5
O=C(CN1C(=O)CSc2ccc(S(=O)(=O)N3CCOCC3)cc21)NCc1cccnc1	11	5	-1	-1	-4
COc1cccc(N2CCN(c3ccc4nnc(CCC(=O)Nc5ccc(F)cc5F)n4n3)CC2)c1	3	-3	-1	39	2
CN1CCN(C(c2ccccn2)c2cc(Cl)c3cccnc3c2O)CC1 (stereo not drawn)	56*	0	-1	19	14
COc1ccc(NC(=O)NC2(C)CCS(=O)(=O)C2)cc1 (stereo not drawn)	-3	2	-2	.	63*
Cc1ccc(N(CC(=O)Nc2ccc(Br)c(C)c2)S(=O)(=O)c2c(C)[nH]c(=O)[nH]c2=O)cc1	2	-6	-2	-4	-6
CCCCC(=O)OCC(=O)Nc1ccc(SC(F)F)cc1	-7	-3	1	98*	.
CCOCCn1c(N2CCN(c3ccc(OC)cc3)CC2)nc2c1c(=O)n(C)c(=O)n2C	5	2	.	91*	-2
CC(=O)Nc1ccc(OCC(=O)NCc2ccccc2)cc1	52*	-6	-3	-14	-3
Cc1csc(NC(=O)CSc2nc(C)nc3c2c(=O)n(C)c(=O)n3C)n1	1	0	-3	98*	.
O=C(NCCc1ccccc1)C1CCC(CNS(=O)(=O)c2ccc(F)cc2)CC1 (stereo not drawn)	-7	-1	0	2	41*
SMILES	Rtt109 Vps75	DYRK1A inh	CAL PDZ FP-1	ALR H2O2 inh	CAL PDZ FP-2
O=C(Nc1nnc(SCc2ccc(Cl)cc2)s1)C1CC(=O)N(Cc2ccccc2)C1 (stereo not drawn)	.	-78	-4	-3	-4
S=c1[nH]ncn1/N=C/c1cccc(Oc2ccccc2)c1	5	-3	-2	99*	2
CN(C)/C=N/c1sc2c(c1C#N)CCC2	-2	5	0	87*	-4
Cc1ccc(CN(C)C(=O)CN2C(=O)NC(c3ccccc3)(c3ccccc3)C2=O)c(C)c1	-3	4	-1	.	5
Cc1ccc(C(C)C)c(OCC(=O)N/N=C2\CC(=O)CC(C)(C)C2)c1	9	6	0	16	6
CCCC(=O)Nc1c(C(=O)OCC)[nH]c2ccccc12	4	5	0	-4	8
Nc1ccc(S(N)(=O)=O)cc1	8	-2	0	-10	-3
CCN1CCCc2cc(CN(CCN3CCOCC3)C(=S)Nc3ccccc3OC)ccc21	11	-5	0	99*	-9
O=C(Nc1cc(F)cc(F)c1)c1sc(Cl)nc1-c1ccccc1	10	2	-1	-18	1
COc1ccc(NC2CC(=O)N(c3cccc([N+](=O)[O-])c3)C2=O)cc1 (stereo not drawn)	9	-1	-1	89*	5
Cn1c(=N)n(CC(=O)c2ccc(Br)s2)c2ccccc21	-4	13	.	.	-6
CN(CC(=O)NCc1cccs1)S(=O)(=O)c1cccc2cccnc12	-17	3	-1	94*	.
Brc1cc2c(cc1COc1ccc(-c3nn[nH]n3)cc1)OCO2	18	13	-1	98*	.
CCOC(=O)C1=NS(=O)(=O)NC(C)=C1	6	.	1	.	-3
N#CCCN(CCC#N)S(=O)(=O)c1ccc(C(=O)Nc2nnc(C3=COCCO3)o2)cc1	3	-4	-1	-17	-4
Cc1nn(CCCC(=O)Nc2nccs2)c(C)c1[N+](=O)[O-]	2	-4	-2	3	3
COc1ccc(NC(=O)COC(=O)Cc2coc3cc(OC)ccc23)c(OC)c1	-3	.	0	-5	-10
CC(C)(C)c1csc(NC(=O)CSc2nc3ccccc3c(=O)[nH]2)n1	4	-17	-2	94*	-4
CC(C(=O)OCC(=O)c1ccc([N+](=O)[O-])cc1)N1C(=O)C2C3CCC(C3)C2C1=O (stereo not drawn)	108*	-3	0	29	5
COC(=O)C1=C(N)N(c2ccccc2F)C2=C(C(=O)CC(C)(C)C2)C1c1ccc(OC)c(OC)c1 (stereo not drawn)	12	1	-1	.	-3
COc1ccc(-n2cc(CNCCCn3ccnc3)c(-c3cccc(F)c3)n2)cc1	7	1	-4	-1	-2
CC1Cc2nc(SCC(=O)Nc3nc4ccccc4s3)n(C)c(=O)c2S1 (stereo not drawn)	20	11	-2	99*	.
CCCn1c(=O)[nH]c(=O)c2c1nc(-c1ccc(OC)c(Br)c1)n2CCOC	5	3	-3	-1	2
CS(=O)(=O)N(CC(=O)NCc1ccccc1)Cc1ccc(Cl)cc1	6	-8	0	.	-2
Cc1cc(Br)cc(C)c1OCCCCN(C)C	0	0	.	93*	-6
